Experimental data: ChEMBL document CHEMBL1154425, “Histatin-derived monomeric and dimeric synthetic peptides show strong bactericidal activity towards multidrug-resistant Staphylococcus aureus in vivo” (Antimicrob Agents Chemother, 2007)
Positions of bridges follow the written chain, without caps; N, C: chain ends. Residues, ends and D or L forms follow the SMILES beside them. Chains are numbered I, II in the order given.

Experiments:
Staphylococcus aureus [1] = test: Bactericidal activity against Staphylococcus aureus ATCC 25923 infected iv dosed Swiss mouse assessed per gram of infected soft tissue after 24 hrs; format: functional
How it was run: (§1)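 Mice infected with 0.1 ml saline containing 0.5 to 2.0 × 10^7 CFU. After 18 h, various peptide amounts given intravenously. Mice kept another 24 h, then sacrificed and viable bacteria counted. LC50 = μmol/g infected tissue cutting viable counts by 50% versus untreated mice. Means from at least three animals per peptide concentration.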

Kidney = test: Biodistribution in Swiss mouse kidney at 2 to 5 MBq, iv administered as [99m]technetium-radiolabeled peptide by scintigraphic imaging; format: ADME, organism-based; conditions: in vivo
How it was run: (§2)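 Mice carry a thigh-muscle infection from 0.1 ml saline containing 0.5 to 2.0 × 10^7 CFU S. aureus. Peptides labelled with 99mTc (2 to 5 MBq) are injected intravenously and tracked by scintigraphic imaging. Radioactivity in bladder, kidneys, spleen, liver and infected muscle is given as % of injected dose, mean ± SD.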

[2] = Ratio of drug level in infected thigh muscle to contralateral noninfected thigh muscle in multidrug-resistant Staphylococcus aureus 2141 infected Swiss mouse administered as [99m]technetium-radiolabeled peptide; format: ADME, tissue-based; conditions: in vivo
How it was run: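 99mTc-labelled peptides (2 to 5 MBq) injected intravenously into infected mice. Scintigraphic imaging at intervals. Ratio = accumulation in infected thigh muscle (target) over contralateral noninfected thigh muscle (nontarget).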

Staphylococcus aureus [3] = test: Bactericidal activity against multidrug-resistant Staphylococcus aureus 2141 isolate infected iv dosed Swiss mouse assessed per gram of infected soft tissue after 24 hrs; format: functional; how it was run: as §1
[4] = Ratio of drug level in infected thigh muscle to contralateral noninfected thigh muscle in Staphylococcus aureus […] infected Swiss mouse administered as [99m]technetium-radiolabeled peptide; format: ADME, tissue-based; conditions: in vivo
How it was run: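 Thighs are infected with 0.5 to 2.0 × 10^7 CFU S. aureus in 0.1 ml saline, and 99mTc-labelled peptide is given intravenously. Scintigraphic imaging compares radioactivity in the infected thigh muscle (target) with the contralateral noninfected thigh muscle (nontarget). The T/NT ratio is determined at several intervals after injection.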

Mus musculus = test: Metabolic stability in Swiss mouse at 2 to 5 MBq, iv administered as [99m]technetium-radiolabeled peptide by scintigraphic imaging; format: ADME, organism-based; conditions: in vivo
How it was run: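 After intravenous injection of 99mTc-labelled peptide (2 to 5 MBq) into thigh-infected mice, scintigraphic imaging follows clearance from the circulation. The value is the biological half-life in minutes, mean ± SD.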

Spleen = test: Biodistribution in Swiss mouse spleen at 2 to 5 MBq, iv administered as [99m]technetium-radiolabeled peptide by scintigraphic imaging; format: ADME, organism-based; conditions: in vivo; how it was run: as §2
Staphylococcus aureus [5] = test: Bactericidal activity against Staphylococcus aureus ATCC 25923 after 2 hrs; format: functional; conditions: ATCC 25923, 2 h
How it was run: (§3)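 1 × 10^6/ml bacteria in phosphate buffer with 1% (wt/vol) tryptic soybean broth exposed to various peptide amounts, 2 h at 37°C. Viable counts on DST plates. LC50 = concentration (μM) cutting viable bacteria by 50% versus no-peptide incubations. Means from at least three independent experiments.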

Staphylococcus aureus [6] = test: Bactericidal activity against multidrug-resistant Staphylococcus aureus 2141 isolate after 2 hrs; format: functional; how it was run: as §3
[7] = Biodistribution in Swiss mouse urinary bladder at 2 to 5 MBq, iv administered as [99m]technetium-radiolabeled peptide by scintigraphic imaging; format: ADME, organism-based; conditions: in vivo; how it was run: as §2
Liver = test: Biodistribution in Swiss mouse liver at 2 to 5 MBq, iv administered as [99m]technetium-radiolabeled peptide by scintigraphic imaging; format: ADME, organism-based; conditions: in vivo; how it was run: as §2
[8] = Biodistribution in Staphylococcus aureus infected Swiss mouse thigh muscle at 2 to 5 MBq, iv administered as [99m]technetium-radiolabeled peptide by scintigraphic imaging; format: ADME, organism-based, Muscle tissue; conditions: in vivo; how it was run: as §2

Compound	LC50 (Staphylococcus aureus [1]) [µmol/g]	Drug uptake (Kidney) [%ID]	Ratio [2]	LC50 (Staphylococcus aureus [3]) [µmol/g]	Ratio [4]	t1/2 (Mus musculus) [min]	Drug uptake (Spleen) [%ID]	LC50 (Staphylococcus aureus [5]) [µM]	LC50 (Staphylococcus aureus [6]) [µM]	Drug uptake [7] [%ID]	Drug uptake (Liver) [%ID]	Drug uptake [8] [%ID]
N=C(N)NCCC[C@H](NC(=O)[C@H](Cc1cnc[nH]1)NC(=O)[C@H](CO)NC(=O)[C@H](Cc1cnc[nH]1)NC(=O)[C@H](Cc1cnc[nH]1)NC(=O)[C@H](CCCCN)NC(=O)[C@H](CCC(=O)O)NC(=O)[C@H](Cc1cnc[nH]1)NC(=O)[C@H](Cc1ccccc1)NC(=O)[C@H](CCCCN)NC(=O)[C@H](CCCNC(=N)N)NC(=O)[C@@H](N)CCCCN)C(=O)NCC(=O)N[C@@H](Cc1ccc(O)cc1)C(=O)O (H-KRKFHEKHHSHRGY-OH)	2	21	1.8	1	3.5	17.7	2.1	35	112	30.7	9.4	0.4
N=C(N)NCCC[C@H](NC(=O)[C@H](Cc1cnc[nH]1)NC(=O)[C@H](CO)NC(=O)[C@H](Cc1cnc[nH]1)NC(=O)[C@H](Cc1cnc[nH]1)NC(=O)[C@H](CCCCN)NC(=O)[C@H](CCC(=O)O)NC(=O)[C@H](Cc1cnc[nH]1)NC(=O)[C@H](Cc1ccccc1)NC(=O)[C@H](CCCCN)NC(=O)[C@H](CCCNC(=N)N)NC(=O)[C@@H](N)CCCCN)C(=O)NCC(=O)N[C@@H](Cc1ccc(O)cc1)C(=O)NCCCC[C@H](NC(=O)[C@H](Cc1ccc(O)cc1)NC(=O)CNC(=O)[C@H](CCCNC(=N)N)NC(=O)[C@H](Cc1cnc[nH]1)NC(=O)[C@H](CO)NC(=O)[C@H](Cc1cnc[nH]1)NC(=O)[C@H](Cc1cnc[nH]1)NC(=O)[C@H](CCCCN)NC(=O)[C@H](CCC(=O)O)NC(=O)[C@H](Cc1cnc[nH]1)NC(=O)[C@H](Cc1ccccc1)NC(=O)[C@H](CCCCN)NC(=O)[C@H](CCCNC(=N)N)NC(=O)[C@@H](N)CCCCN)C(N)=O (I: H-KRKFHEKHHSHRGYK-NH2 / II: H-KRKFHEKHHSHRGY; amide I:15-II:C)	1.5	10.5	1.8	2	4.4	8.6	3.2	8.4	8.2	26.8	9	0.5
